ROMK primary: ROMK potassium channel modulators, primary screen, cell-based, thallium flux, MLSMR library; ATP-sensitive inward rectifier potassium channel 1 (Homo sapiens), P48048; Tet-inducible ROMK, thallium flux fluorescence; actives lie on both sides; B-score at 10 µM; 130,000 compounds, 2% hits; AID 1918, 2009;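 active = signal ratio slope over the read window, or its plate-corrected B-score, at least 3 SD from the plate mean, either direction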;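 also: B-score of the F/F0 ratio slope over 7 to 12 s after thallium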
Autophagy HCS: autophagy modulators in MEF cells, primary screen, imaging, high-content, MEF GFP-LC3 | MEF GFP-LC3 puncta imaging; test concentration mostly 10 µM | calls only at 10 µM (by protocol) | 190,000 compounds, 0.98% hits;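 active = percentage of spot-positive cells more than 3 SD above its plate mean, without a fluorescence outlier flag or 80% toxicity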;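 also: spot-positive cell cutoff set from DMSO-treated cells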
DTT redox prof: compounds producing H2O2 with reducing agent – biochemical, NIH compound library profiling, artefact control for MLSCN library redox annotation, primary screen; DTT-dependent redox cycling H2O2, phenol red/HRP absorbance; 100% = 100 µM peroxide control, 0% = buffer; activation, % at 10 µM; 200,000 compounds, 0.03% hits;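 active = activation of at least 50% relative to the plate's high and low controls in the primary single-dose screen; inactive = activation below 50%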;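 also: compound incubated with DTT at 0.8 mM final as the reducing agent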
Dynein cargo inh: inhibitors of GR-EGFP nuclear translocation, primary screen, dynein cargo transport inhibitor project, imaging, high-content, 3617.4 mouse cells; test concentration mostly 20 µM; stimulated with dexamethasone, 1 µM; active compounds read low; z-score, hits read low; 220,000 compounds, 0.47% hits; AID 1381, 2008;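 active = plate z-score of nuclear minus cytoplasmic receptor signal below a set negative limit, without overly bright fluorescence or cell loss, cut at about -3.5 in these data, passing the limit was not always enough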;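 also: z-score of nuclear minus cytoplasmic ring GR-EGFP intensity difference per well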
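Buffer or medium: tetracycline-free induction medium containing charcoal-stripped FBS / Reagent: dexamethasone agonist, 1.0 µM final, for 30 min / Technique: automated 10x imaging of fixed Hoechst-stained cells / Times: induction 48 h, compound 1 h, agonist 30 min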
KCC2 mod: KCC2 cotransporter modulators, thallium flux, primary screen, cell-based, HEK293 KCC2, FluoZin-2 fluorescence, MLSMR | AID 1456, 2008 | 190,000 compounds, 2.2% hits | KCC2 cells, thallium flux FluoZin-2 fluorescence | Solute carrier family 12 member 5 (Homo sapiens), Q9H2X9 | B-score of Tl+ flux slope (higher = more flux/activation; lower = inhibition) at 10 µM;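 active = thallium flux slope and its plate-corrected score both differing from the plate sample mean at a set confidence after two filtering rounds, in either direction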;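 also: slope of fluorescence scaled to starting intensity during 10 to 20 s after thallium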
Numbers without * were called inactive; i = inactive; . = no result given; + = active, no number. Sampled rows, rich in hits. Any-hit rate of the full collection: about 4.1%.

SMILES	ROMK primary	Autophagy HCS	DTT redox prof	Dynein cargo inh	KCC2 mod
COc1cc(CNCCN2CCOCC2)ccc1OCc1cccc(Cl)c1	-1.1	i	0	0.3	-0.59
CCN(CC)c1nc(C)c(C(=S)Nc2cc([N+](=O)[O-])ccc2Cl)s1	0.0084	+	0	-0.74	-0.23
OC1CCN(c2c3c(nc4cc(-c5cccc(F)c5)nn24)CCCC3)CC1	.	i	-2	1.4	-2.2
Cc1ccc(/C=C/C(=O)c2ccccc(=O)c2O)cc1C	-0.37	i	0	-0.16	32*
CCC/C(=N/NC(=O)c1csc(C)c1C)c1ccc(Cl)s1	0.22	i	0	0.18	3.7*
Cc1cnc(C(=O)Nc2ccccc2-c2nnn(CC(=O)NC3CCCC3)n2)cn1	0.29	+	0	0.38	.
CC(=O)c1c(N2CCCC2)[nH]c(-c2ccccc2)nc1=S	4.8*	i	0	0.26	33*
CCCOC(=O)c1ccc(NC(=O)CSC2=Nc3ccccc3C3CC=NN23)cc1 (stereo unspecified)	0.68	i	1	1.1	0.73
COc1ccccc1N(C)S(=O)(=O)c1ccc(C(=O)OCC(=O)N(C(C)C)C(C)C)cc1	0.11	i	0	0.086	-0.11
COC(=O)c1ccc2c(=O)n(CC3CCCO3)c(SCC(=O)Nc3ccccc3Cl)nc2c1 (stereo unspecified)	.	i	0	0.12	0.49
N#CCSc1n[nH]c2nc3c(c(=O)n12)C1(CCCC1)Cc1ccccc1-3	.	i	-2	-0.077	-3.5*
Cc1ccc(NC(=O)c2ccc(NCCc3ccccc3)c([N+](=O)[O-])c2)cc1F	1.8	+	1	-0.036	0.49
CCc1nc2ccccc2c(C(=O)OCC(=O)NC(=O)c2cccn2C)c1C	.	.	.	-0.052	-0.69
O=c1c2cc(Cl)ccc2nc(-c2ccc([N+](=O)[O-])cc2)n1O	3.5*	i	0	-0.37	49*
C/C(=N\NC(=O)CCc1ccccc1)C1C(=O)c2ccccc2C1=O	0.63	i	0	-0.65	-1.9
Cc1cc(C)c2nc(NC(=O)c3cc(C)on3)sc2c1	1.7	i	0	2.2	39*
O=C(NC1CCS(=O)(=O)C1)/C(=C\c1ccco1)NC(=O)c1ccccc1 (stereo unspecified)	0.69	.	.	1.3	-0.36
Cc1ccc(C2SCC(=O)N2Cc2cn3ccsc3n2)o1 (stereo unspecified)	.	+	0	-0.4	.
CCOC(=O)c1sc2nc(CSc3ccccc3)nc(N3CCCN(C)CC3)c2c1C	-2.3	+	1	2.3	0.05
COc1ccc(C(=O)NNC(=O)CCn2nnc(-c3ccc(Cl)cc3)n2)cc1OC	0.9	i	-1	0.16	-0.45
Cc1ccc(-c2cc(C(F)F)n3ncc(C(=O)N4CCc5ccccc54)c3n2)cc1	-0.3	+	-1	0.91	0.21
COC(=O)Cc1c(O)ccn(CCc2ccccc2)c1=O	0.41	i	-1	0.67	-0.8
Cc1nnsc1Sc1ccccc1	-0.073	i	0	-1.6	-1.4
Cc1ccc(N2CC(C(=O)OCc3ccccc3)CC2=O)cc1 (stereo unspecified)	-0.96	i	1	-0.8	-4.3*
CC1(C)NC(=O)N(CC(O)COc2ccc(-c3ccccc3)cc2)C1=O (stereo unspecified)	-1.3	i	0	1.4	.
O=C(CN1CC[n+]2c(-c3cccs3)csc21)c1ccc(-c2ccccc2)cc1	-5.6*	i	-1	-1.6	3.2*
Nc1ccccc1Nc1cc(-c2cccc(Cl)c2)nn1-c1ccccc1	.	i	1	0.87	1.3
CCCCn1c(-c2nonc2N)nc2ccccc21	.	i	2	0.4	-0.44
C/C(N)=C(/C#N)C(=O)CSc1nc2cc(Cl)ccc2c(=O)n1-c1ccc(C)cc1	.	i	0	0.18	8.7*
Cc1ccc(OCc2nnc(N)s2)cc1C	0.062	.	.	-0.069	-0.018
